Compounds with a hit are over-represented: about 1.6% of the library has one in this group of screens.
UHRF1 binding: human UHRF1 methylated DNA binding inhibitors; Q96T88; UHRF1 binding to methylated oligo, TR-FRET; inhibition, % at 4.4 µM; 370,000 compounds, 0.75% hits; AID 687016; in the data active means inhibition above about 21%;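 further: UHRF1 SRA domain binding a hemimethylated CpG hairpin DNA probe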
TDP2 inh: TDP2 (human) inhibition, absorbance primary screen; 370,000 compounds, 0.34% hits; recombinant TDP2, T5PNP hydrolysis, p-nitrophenol absorbance 415 nm; inhibition, % at 12.8 µM; AID 720702;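 active means inhibition above the mean of all tested compounds plus 3 SD, set per campaign, cut at about 25% in these data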
Target sequence (O95551 whole entry, looked up): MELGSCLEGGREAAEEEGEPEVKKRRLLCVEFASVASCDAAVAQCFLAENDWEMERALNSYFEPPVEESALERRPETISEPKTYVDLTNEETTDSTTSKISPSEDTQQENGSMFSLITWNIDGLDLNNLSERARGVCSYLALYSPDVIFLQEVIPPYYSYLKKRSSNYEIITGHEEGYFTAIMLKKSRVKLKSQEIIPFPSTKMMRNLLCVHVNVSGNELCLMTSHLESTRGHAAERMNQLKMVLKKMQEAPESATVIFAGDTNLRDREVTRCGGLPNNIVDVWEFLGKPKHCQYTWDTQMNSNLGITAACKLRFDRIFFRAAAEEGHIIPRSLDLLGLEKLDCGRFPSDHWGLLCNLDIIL
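Material: recombinant human TDP2; quantity: TDP2 enzyme at 120 nM final; medium: Tris-HCl pH 7.5 with MgCl2; compound: single concentration, 12.8 µM nominal, with 1% DMSO; incubation: 2 h enzyme incubation at 37 °C; signal: epi absorbance; measure: percent inhibition; benchmarks: high control without enzyme, low control DMSO plus TDP2; repeats: singlicate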
MBD2 inh: inhibitors of human MBD2 binding to methylated oligonucleotide. inhibition, % at 4.4 µM. Q9UBB5. TR-FRET. 370,000 compounds, 0.31% hits; in the data active means inhibition above about 13%
LEDGF integ inh: blocks HIV-1 LEDGF/p75-dependent DNA integration. TR-FRET IN-LEDGF/p75 DNA integration, Eu/Cy5. inhibition, % at 3.7 µM. 370,000 compounds, 0.64% hits;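 active means inhibition above the screen-wide mean plus 3 SD, cut at about 13% in these data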;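 further: signal is the Cy5 over europium emission ratio at 671 and 618 nm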
A number is an active result; . = inactive.

SMILES	UHRF1 binding	TDP2 inh	MBD2 inh	LEDGF integ inh
Cc1cc(C(=O)COC(=O)c2ccc(O)cc2)c(C)n1-c1ccccc1F	21	.	.	.
CN(C(=O)CCc1nnc(CCCCc2ccccc2)o1)C1CCOCC1	.	.	.	.
Cc1ccc(Cc2c(-c3ccc(C)cc3)nc3cc(C)ccn23)cc1	23	.	.	.
CCn1c(=O)cc(SCC(=O)NCCCN2CCC(C)CC2)c2ccccc21	.	.	.	.
Cc1ccc(Cc2c(-c3ccc(Cl)cc3)nc3ccc(Br)cn23)cc1	21.5	.	.	.
CSc1ccc(C(=O)C2CCCN(C(=O)c3cccnc3SC)C2)cc1 (configuration not stated)	25.9	.	.	.
O=C(NCc1ccccc1)OCCCN1C(=O)CCC12CCCCC2	.	.	.	.
O=[N+]([O-])c1ccc2nc(COCc3nc4ccccc4[nH]3)[nH]c2c1	.	.	.	.
Cc1ccc(NC(=O)CN2C(=O)N/C(=C/c3ccc(C)o3)C2=O)cc1	.	.	.	.
CC(Cc1c[nH]c2ccccc12)C(=O)O (configuration not stated)	23.0	.	.	.
Cn1c(=O)c2cc(NCc3ccccc3)nnc2n(C)c1=O	.	75.5	.	.
CCCCNC(=O)C[C@H]1C[C@@]2(C(=O)OC)C(=C[C@H](C(C)C)O[C@@H]2C2CC2)N(Cc2ccccc2)C1=O	24	.	.	.
Cc1ccc(S(=O)(=O)N2CCCc3nc(-c4ccccc4)ccc32)cc1	.	.	.	.
O=C(CCCN1C(=O)/C(=C\c2ccco2)SC1=S)Nc1ccc2ccccc2c1	.	.	.	.
COc1cccc(N2CC(NC(=O)c3cccc4ccccc34)CC2=O)c1 (configuration not stated)	34	.	.	.
COc1ccccc1-c1nnc(SCC(=O)NCc2c(C)c(Cl)cc(C(C)C)c2O)o1	42.6	.	.	.
C=CCN1[C@@H](C)[C@H](c2ccccc2)Oc2cccc(N3CCCC(C)C3)c2S1(=O)=O (some centres not stated)	22.7	.	.	.
CN(C(=O)CCc1nnc(CCCCc2ccccc2)o1)C1CC(C)(C)NC(C)(C)C1	45.6	.	.	.
O=C(O)c1cc(-c2ccc(/C=C3\NC(=O)N(c4ccccc4)C3=O)o2)ccc1Cl	.	.	.	.
CCN(CC(=O)Nc1ccc(NC(C)=O)cc1)C(=O)c1ccc(N(C)S(=O)(=O)c2ccc(C)cc2)cc1	42	.	.	.
Cc1c(C(=O)N2CCCCCC2)c(S(=O)(=O)Nc2ccccc2F)c(C)n1C	.	.	.	.
COC(=O)[C@]12C[C@H](CC(=O)N3CCCC3)C(=O)N(Cc3ccc(Cl)cc3Cl)C1=C[C@H](C(C)(C)C)O[C@@H]2C	.	.	.	.
COc1ccccc1-c1cccc2[nH]c3c(c12)CCN1C(=O)[C@H]2[C@H](C)ON(C)[C@H]2C[C@@H]31	.	.	.	.
CC1(C(=O)NS(=O)(=O)c2cccc(F)c2)CCN1C(=O)CCc1ccc(Cl)cc1Cl (configuration not stated)	.	.	.	.
O=c1ccc2cc3c([nH]c4ccc(Br)cc43)oc-2c1O	.	.	.	66
SMILES	UHRF1 binding	TDP2 inh	MBD2 inh	LEDGF integ inh
Cc1c(C)n(C(=O)CSc2nc3ccccc3[nH]2)c2ccccc12	47	.	.	.
O=C(CN1C(=O)CC(c2ccccc2)S(=O)(=O)c2ccccc21)N1CCCCC1 (configuration not stated)	23.9	.	.	.
O=c1c2ccccc2nc2n1CCCCC2	.	.	.	.
O=C(Nc1cccs1)OC1CC2CC1[C@H]1CCCCN1C2 (some centres not stated)	.	.	.	.
Cc1ccccc1N(CC(=O)N1CCN(Cc2ccccc2)CC1)S(C)(=O)=O	21	.	.	.
CCCCCNC(=O)C(c1ccc(C(F)(F)F)cc1)n1c(=O)c(-c2ccco2)nc2ccccc21 (configuration not stated)	21.0	.	.	.
O=C(O)CC1c2ccccc2CCN1S(=O)(=O)c1cccs1 (configuration not stated)	23.8	.	.	.
CCCCC#CC(CC)NCc1ccc(OC)cc1OC (configuration not stated)	.	.	.	.
CCOc1ccccc1C1CC(=O)Nc2cc(C)c(C)cc21 (configuration not stated)	.	.	.	.
CCc1ccc(NC2=CC(=O)C(=O)c3ccccc32)cc1	.	.	.	.
Brc1ccc(-c2nc3ccc(Br)cn3c2Cc2ccccc2)cc1	20.9	.	.	.
CC(C)N1CCCCC(NC(=O)c2ccc(Cl)cc2Cl)C1=O (configuration not stated)	.	.	.	.
COC(=O)c1ccc2nc(-c3ccc(F)cc3)c(Cc3ccsc3)n2c1	23.8	.	.	.
O=C(Nc1ccncc1)c1ccc2c(c1)C(=O)N(C1CCCCC1)C2=O	26	.	.	.
O=S1(=O)c2ccc(Br)cc2OC[C@@H](c2ccccc2)N1Cc1cn(Cc2ccccc2)nn1	.	.	.	.
COc1ccc(Cn2cc(COC(=O)N3CCCC3)nn2)cc1	.	.	.	.
COC(=O)c1ccc2nc(-c3ccc(C#N)cc3)c(Cc3cccc(Cl)c3)n2c1	21.2	.	.	.
O=C(CNC(=O)c1ccco1)NCC(c1ccco1)N1CCCCC1 (configuration not stated)	.	.	.	.
Cc1nc2ccc(C(=O)N3c4ccccc4CC3C)cc2s1 (configuration not stated)	23	.	.	.
CCOC(=O)C1=C(C(=O)OCC)C2N(Cc3ccc(C#N)cc3)c3ccccc3[C@@]23C[C@@H](C(=O)OC)N(S(=O)(=O)c2ccc(OC)cc2)C3=N1 (some centres not stated)	.	.	.	.
COc1ccc(/C(O)=C2\C(=O)C(=O)N(Cc3ccco3)C2c2cc(OC)ccc2OC)cc1 (configuration not stated)	.	.	.	.
COCCCN(C(=O)c1cc(-c2ccco2)nc2ccccc12)c1c(N)n(Cc2ccccc2)c(=O)[nH]c1=O	23.1	.	.	35.5
Cc1cc(C)cc(NC(=O)COC(=O)CC2CCCC2)c1	31.9	.	.	.
Cc1cc(/C=N/NC(N)=S)c(C)n1-c1ccc(Br)cc1	.	.	.	.
CC(=O)N1CCc2cc(S(=O)(=O)NCCC(=O)Nc3cccc(C)c3)ccc21	22	.	.	.
SMILES	UHRF1 binding	TDP2 inh	MBD2 inh	LEDGF integ inh
O=C(Nc1ccc2c(c1)C(=O)NC2=O)c1cccc(C(F)(F)F)c1	20.8	.	.	.
Cc1ccc2nc(-c3ccc(NC(=O)CSc4nnc(-c5cc(-c6ccc(F)cc6)n[nH]5)n4N)cc3)sc2c1	.	.	.	.
Cc1cc(C)cc(NC(=O)O[C@@H]2CC[C@@]34CCCN3C(=O)CCC[C@H]4C2)c1	.	.	.	.
CC(C)(C)Cc1c(-c2ccc(C#N)cc2)nc2ccc(Cl)cn12	21.1	.	.	.
O=C(Cc1ccsc1)NCC(c1ccco1)N1CCCCC1 (configuration not stated)	25	.	.	.
CCc1nonc1NC(=O)c1oc2cc(C)c(C)cc2c1C	.	.	.	.
Cc1n[nH]c(C)c1CCC(=O)N/N=C/C=C/c1ccccc1	88	.	.	.
O=C(c1cc2nc(C3CC3)cc(C(F)F)n2n1)N1CCOCC1	21	.	.	.
CC(C)(C)C(=O)c1c(N)[nH]c(C(=O)c2ccccc2)c1-c1ccccc1	.	.	.	.
COc1cc(NC(=O)C2CCCN(S(=O)(=O)c3ccc(Cl)s3)C2)cc(OC)c1 (configuration not stated)	.	.	.	.
